Compound activity (PubChem)
The sample as a whole holds a higher share of hits than the screen did.
STK33 kinase inh: blocks human STK33 kinase activity. Q9BYT3. purified STK33, MBP phosphorylation, ADP-Glo luminescence. inhibition, % at 10 µM. 0.073% of 320,000 active;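 active means inhibition at or above 25%, using the most active replicate where run in duplicate; inactive means inhibition below 25%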
GSK3B inh: inhibitors of human GSK3beta kinase. P49841. GST-GSK3beta kinase, ADP-Glo luminescence, 60 min; hits give low values. activity score (negative = inhibition), % at 10 µM. 0.038% of 300,000 active. AID 2097;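 active means more than half of replicate wells score below -50%, meaning over 50% inhibition versus plate controls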
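Test system: GST-fused GSK3beta enzyme, cell-free | Quantity: 1.6 ng GST-GSK3beta enzyme per well | Reagent: 25 µM ATP with peptide substrate | Schedule: 60 min enzyme reaction, room temperature | Signal: Luminescent ADP-Glo measurement of ADP formed | Read-out basis: Score relative to plate controls | Control set: DMSO and 20 µM GW8510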
CDK5 p35 inh: blocks human CDK5/p35 kinase activity; Recombinant CDK5/p35, ADP-Glo luminescence, 60 min; inhibition, % at 10 µM; 0.01% of 330,000 active; AID 488839;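 active means highest replicate inhibition of at least 50% and at least 75% of replicates reaching 50%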
Target sequence (Q00535 whole entry, looked up): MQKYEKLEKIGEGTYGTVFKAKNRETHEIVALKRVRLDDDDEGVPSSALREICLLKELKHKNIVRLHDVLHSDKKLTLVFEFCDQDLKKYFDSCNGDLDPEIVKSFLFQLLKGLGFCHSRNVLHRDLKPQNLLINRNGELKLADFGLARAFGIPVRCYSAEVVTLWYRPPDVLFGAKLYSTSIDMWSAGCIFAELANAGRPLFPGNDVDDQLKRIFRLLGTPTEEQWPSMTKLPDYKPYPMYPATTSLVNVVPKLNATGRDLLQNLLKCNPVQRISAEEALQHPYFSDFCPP
Target sequence (Q15078 whole entry, looked up): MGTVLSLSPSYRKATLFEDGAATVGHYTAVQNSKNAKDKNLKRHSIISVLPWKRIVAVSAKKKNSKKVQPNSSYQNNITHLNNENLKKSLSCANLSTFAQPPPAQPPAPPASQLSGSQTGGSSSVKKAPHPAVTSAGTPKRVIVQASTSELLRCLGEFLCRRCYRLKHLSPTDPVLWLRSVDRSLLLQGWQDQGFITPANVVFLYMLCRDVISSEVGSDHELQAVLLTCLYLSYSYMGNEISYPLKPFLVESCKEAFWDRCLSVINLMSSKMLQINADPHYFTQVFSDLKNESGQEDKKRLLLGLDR
GSK3A inh: blocks human GSK-3 alpha kinase | P49840 | ADP-Glo luminescence, 60 min | inhibition, % at 10 µM | 0.1% of 320,000 active | AID 2650;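 active means more than half of replicates show inhibition above 20%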;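 further: GST-tagged GSK-3 alpha with peptide substrate and 25 µM ATP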
Dyrk1A ADPGlo: Dyrk1A (rat) kinase inhibition; 0.43% of 310,000 active; inhibition, % at 12.5 µM; ADP-Glo luminescence, NFATc1 peptide; AID 504441; in the data active means inhibition above about 50%
Dyrk1A artifact: ADP-Glo luciferase interference, Dyrk1A counter-screen. shares compounds with Dyrk1A ADPGlo. ADP-Glo luciferase artifact assay, no Dyrk1A, luminescence. AC50, µM (highest dose often 12 µM). 1,300 tested, under 10 active. AID 588348;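 active means fitted half-maximal dose AC50 no more than ten times the top valid tested dose, with luminescence dropping as dose rises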
A number is an active result; – = inactive; · = no result shown.

SMILES | STK33 kinase inh | GSK3B inh | CDK5 p35 inh | GSK3A inh | Dyrk1A ADPGlo | Dyrk1A artifact
COC(=O)c1ccc2c(c1)C(=O)/C(=C/c1ccc(O)cc1)O2 | – | – | – | – | – | ·
CC(C)(NS(=O)(=O)OCC(Cl)(Cl)Cl)c1ccccc1 | – | – | – | – | – | ·
CC(=O)c1cc2ccc(O)cc2oc1=O | – | – | – | – | – | ·
Oc1ccccc1/C=N/n1c(-c2ccccc2)n[nH]c1=S | – | – | – | – | – | ·
COC(=O)CCC(C(=O)CN1C(=O)c2ccccc2C1=O)N1C(=O)c2ccccc2C1=O (stereo unspecified) | · | · | – | · | – | ·
N#C/C(=C/c1ccc(O)c(O)c1)c1nc2ccccc2[nH]1 | – | – | – | – | 67.1 | –
CCOC(=O)CSC1=NC(=O)/C(=C/c2ccc(OC)cc2)S1 | – | – | – | – | 71 | –
N=C(N)c1ccc(N=Nc2c(O)ccc3c2[nH]c2ccccc23)cc1 | · | · | – | · | 78 | –
CCOC(=O)C(Cc1ccc(O)c([N+](=O)[O-])c1)N1C(=O)c2ccccc2C1=O (stereo unspecified) | · | · | – | · | – | ·
Cc1cccc(NC2(C(=O)O)CCCC2)c1 | · | · | – | · | – | ·
NC(=O)C1CCN(C2=C(Cl)C(=O)c3ccccc3C2=O)CC1 | – | – | – | – | – | ·
O=S1(=O)c2cccc3cccc(c23)N1Cc1nnc(-c2ccccc2Br)o1 | – | – | – | – | – | ·
CC(Nc1nc(-c2cccnc2)nc2ccccc12)c1ccc(F)cc1 (stereo unspecified) | – | – | – | – | 62.0 | –
COc1cc(C(C)=O)ccc1Oc1ncnc2c1cnn2-c1ccc(C)c(C)c1 | · | – | – | · | – | ·
COc1ccccc1C(=O)Nc1nc(-c2ccc3c(c2)OCCO3)cs1 | – | – | – | – | – | ·
Cc1ccc(NC(=O)c2ccc(Cl)c(S(=O)(=O)Nc3c(C)n(C)n(-c4ccccc4)c3=O)c2)cc1Cl | · | · | – | · | – | ·
O=S1(=O)N=C(N(Cc2cccs2)c2ccc(O)cc2)c2ccccc21 | – | – | – | – | 73.3 | –
CNc1nc2c(N)ncnc2n1[C@H]1O[C@@H](CO)[C@H](O)[C@@H]1O | – | – | – | – | 91 | –
COc1cccc(/C=C2\Oc3ccc(O)cc3C2=O)c1O | – | – | – | – | 50 | –
COc1ccc(S(=O)(=O)NCc2cccnc2)cc1NC(=O)c1ccccc1C | · | · | – | · | – | ·
COc1cc(OC)c(NC(=O)c2cc3ccccc3cc2O)cc1Cl | · | · | – | · | – | ·
COc1cccc(C(=O)c2sc(NC(C)C)nc2N)c1 | – | -93.3 | 55.2 | 93.7 | 53.2 | –
COc1ccc(C=C2SC(=S)NC2=O)cc1 | · | · | – | · | 76 | –
O=C(COC(=O)c1cccs1)c1ccc2ccccc2c1 | – | – | – | – | 50.7 | –
Nc1ccc(CSc2ccc(Cl)cc2)c(Cl)c1 | · | · | – | · | – | ·
SMILES | STK33 kinase inh | GSK3B inh | CDK5 p35 inh | GSK3A inh | Dyrk1A ADPGlo | Dyrk1A artifact
c1ccc2sc(NN=C3CCCCCC3)nc2c1 | – | – | – | – | 62.2 | –
Cc1ccccc1Nc1cc(C)c2c(O)cccc2n1 | – | – | – | – | 60.4 | –
O=C1CCN2C=Nc3cccc4ccc1c2c34 | – | – | – | – | 73 | –
O=C(O)COc1ccc(/C=C/c2nc3ccc([N+](=O)[O-])cc3s2)cc1 | – | – | – | – | 87 | –
CC(C)(C)[C@H]1C=C(C(=O)N2CCN(Cc3ccccc3)CC2)O[C@@H](OCCCCO)C1 | – | – | – | – | 53 | –
CCCOc1ccc(/C=N/NC(=O)CN2CCCCC2)cc1 | – | – | – | – | 71 | –
NN=C1c2ccccc2-c2ccc(N)cc21 | · | · | – | · | – | ·
NC1=NC(=O)C(=Cc2ccccc2)S1 | · | · | – | · | – | ·
Cn1nc(-c2ccccn2)nc2c(=O)n(C)c(=O)nc1-2 | – | – | – | – | 81 | –
CC(C)(CC(=O)c1ccccc1)CC(=O)c1ccccc1 | · | · | – | · | – | ·
Oc1ccc(/C=N/Nc2ccc(C(F)(F)F)cn2)c(O)c1 | – | – | 67 | – | 61 | –
O=C1c2ccccc2S(=O)(=O)N1Cc1nnc(-c2ccccc2Br)o1 | · | – | – | · | 59 | –
C=CCOC(=O)C1=C(C)NC(=O)NC1c1ccc(N(C)C)cc1 (stereo unspecified) | – | – | – | – | · | ·
N#C/C(=N\Nc1cccc([N+](=O)[O-])c1)C(=O)c1ccc(Br)cc1 | – | – | – | – | 78 | –
Cc1ccc2c(c1C)C(=O)C(=O)N2 | · | · | – | · | · | ·
C=C1c2nc3ccccc3n2C=C(c2ccc(C)cc2)N1c1ccccc1 | · | · | – | · | – | ·
Cc1ccc2c(c1)N(CC(=O)NC1CCCCC1)C(=O)c1cccnc1O2 | · | – | – | · | 57.6 | –
COc1ccc(C(=O)Nc2ccnc(-c3cccnc3)n2)cc1 | – | – | – | – | – | ·
O=C(O)C1OC(C(=O)O)C(C(=O)O)C1C(=O)O (stereo unspecified) | · | · | – | · | – | ·
CC(C)S(=O)(=O)C1=NSC2=NC(=O)/C(=C\c3ccc(-c4ccccc4)o3)C(=N)N21 | – | – | – | – | – | ·
Fc1ccc(-c2nnc3sc(C4COc5ccccc5O4)nn23)cc1 (stereo unspecified) | – | – | – | – | 67.5 | –
Fc1cccc(/C=N/Nc2ncnc3nc[nH]c23)c1 | – | – | – | 68.5 | 73.4 | –
COc1ccc(N2C(=O)C3CCCN3C2c2cc(OC)c(OC)c(OC)c2)cc1 (stereo unspecified) | – | – | – | · | 62 | –
CCN1CCN(Cc2ccc(NC(=O)c3ccc(C)c(/C=C/c4cnc(Nc5cc(N6CCNCC6)nc(C)n5)cn4)c3)cc2C(F)(F)F)CC1 | – | – | – | – | 52 | –
Cn1c(C(=O)NCC2CCCO2)cc2c(=O)n(C)c3ccccc3c21 (stereo unspecified) | – | – | – | – | 55.1 | –
SMILES | STK33 kinase inh | GSK3B inh | CDK5 p35 inh | GSK3A inh | Dyrk1A ADPGlo | Dyrk1A artifact
O=C(Cn1c(-c2cncs2)nc2ccccc21)NCc1ccccc1 | – | – | – | – | 60 | –
Nc1ncnc2c1ncn2C1O[C@H](CO)[C@@H](O)[C@@H]1O (stereo partly specified) | – | · | – | – | – | ·
COc1cc(C(C)=O)ccc1Oc1ncnc2c1cnn2-c1ccccc1 | – | – | – | – | 62 | –
Cc1nc(NC(=O)c2ccccc2)sc1-c1csc(NCc2ccccc2)n1 | – | – | – | – | – | ·
Fc1ccc(C2Nc3cccc4cccc(c34)N2)cc1 | – | – | – | – | 52.5 | –
N#CCSc1nc(Nc2ccc3c(c2)OCO3)c2ccccc2n1 | – | – | – | – | 60 | –
COc1ccc(/C=C2\SC(N)=NC2=O)cc1 | – | – | – | – | 83 | –
O=C1C(C=NCc2ccncc2)=C(O)c2ccccc21 | – | – | – | – | 65.9 | –
O=C(/C=C/c1ccccc1)Nc1nc(-c2ccncc2)cs1 | – | · | – | – | 72 | –
Oc1ccc(/C=N/Nc2cccc(Cl)n2)c(O)c1 | – | – | – | – | – | ·
